One compound from ChEMBL document CHEMBL4350999, “Enhanced tumor retention of NTSR1-targeted agents by employing a hydrophilic cysteine cathepsin inhibitor” (Eur J Med Chem, 2019) can be followed below.

The Ki is the equilibrium dissociation constant of an inhibitor or competing ligand from its target.

Active and inactive are the calls of the source. No cut-off for these calls is given here.

Data set [1] concerns the target T1, Cathepsin B (Homo sapiens, UniProt P07858). Description: Binding affinity to cathepsin B in human HT-29 cells assessed as intracellular adduct formation at 0.74 MBq incubated for 4 hrs in presence of E-64 using 177Lu labelled compound by SDS-PAGE analysis. Type of data set: cell-based. Set-up: dose or concentration left out as unconfirmed. In a few lines:
(§1)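 HT-29 cells (1 × 10^6/well) incubated 4 h at 37 °C with 177Lu conjugate (20 μCi, 0.74 MBq) in 1 mL medium, with or without E-64 (10 μM) or NTSR1 peptide N1 (20 μM). Cells washed and refed; at set times cells pooled, RIPA-lysed with protease inhibitor. Lysates heated 85 °C 2 min, run on 16% tris-glycine SDS-PAGE, and phosphor autoradiography taken after 72 h exposure.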

Data set [2] in a line: Drug retention in human HT-29 cells assessed as increase in mean fluorescence intensity at 5 uM incubated for 2 hrs and measured at 24 hrs using natEu labelled compound by lysotracker green staining based confocal microscopic analysis. It is filed as ADME, cell-based. The note with it: ht-29, 2 h. In a few lines: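 HT-29 cells (1.25 × 10^5/well) loaded with natEu conjugate (5 μM), washed, then chased in fresh medium up to 24 h. Lysotracker Green (100 nM) applied 2 h before each read; cells fixed and imaged confocally at 405/488 nm. Per-cell mean fluorescence and Lysotracker co-localization quantified.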

For data set [3], the target named is T2, Procathepsin L (Homo sapiens, UniProt P07711). As to the kind of experiment: Binding affinity to cathepsin L in human HT-29 cells assessed as intracellular adduct formation at 0.74 MBq incubated for 4 hrs in presence of E-64 using 177Lu labelled compound by SDS-PAGE analysis. It is filed as cell-based. The arrangement: dose or concentration left out as unconfirmed. In a few lines:
as §1
Target sequence in this assay (P07711 114-333 limits assumed): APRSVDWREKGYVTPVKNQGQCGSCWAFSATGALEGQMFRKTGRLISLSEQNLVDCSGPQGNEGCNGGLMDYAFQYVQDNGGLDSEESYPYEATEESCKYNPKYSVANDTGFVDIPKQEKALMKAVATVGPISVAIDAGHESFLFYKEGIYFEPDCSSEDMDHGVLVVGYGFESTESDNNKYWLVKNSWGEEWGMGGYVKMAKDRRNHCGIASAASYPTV

The nature of data set [4]: Drug uptake in lung of SCID mouse xenografted with human HT-29 cells using 177Lu labelled compound at 0.37 MBq/mouse, iv co-treated with D-lysine at 40 mg/kg measured at 24 hrs by gamma counter analysis. Type of data set: ADME, organism-based. The note with it: in vivo. In a few lines:
(§2)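 Female SCID mice bore s.c. HT-29 xenografts (5 × 10^6 cells in Matrigel, about 80 mm3). D-lysine 40 mg/kg was co-injected i.v. with 10 μCi (0.37 MBq) of purified 177Lu-conjugate. Tissues were harvested at 24 h, weighed and gamma-counted, reported as %ID/g; mean ± SD, n = 5.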
A general note: Xenograft models place foreign cells or tissue in a host animal.

A short description of data set [5]: Drug excretion in SCID mouse xenografted with human HT-29 cells pretreated for 1 hr with colchicine at 1 mg/kg, ip followed by 177Lu labelled compound at 0.37 MBq/mouse, iv measured at 24 hrs by gamma counter analysis. It is filed as ADME, organism-based. To be noted: in vivo. In a few lines: (§3)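 Female SCID mice bearing s.c. flank HT-29 xenografts (5 × 10^6 cells in Matrigel, ~80 mm3). Given 10 μCi (0.37 MBq) 177Lu conjugate i.v. by tail vein; groups sacrificed at 4, 24, 72 h. Tissues weighed and gamma-counted as %ID/g, excretion as %ID; n = 5, mean ± SD. Blocking arms: colchicine 1 mg/kg i.p. beforehand, or D-lysine 40 mg/kg co-injected.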

A short description of data set [6]: Drug uptake in muscle of SCID mouse xenografted with human HT-29 cells using 177Lu labelled compound at 0.37 MBq/mouse, iv co-treated with D-lysine at 40 mg/kg measured at 24 hrs by gamma counter analysis. Type of data set: ADME, organism-based, Muscle tissue. The note with it: in vivo. In a few lines:
as §2

Data set [7] in a line: Drug uptake in brain of SCID mouse xenografted with human HT-29 cells using 177Lu labelled compound at 0.37 MBq/mouse, iv co-treated with D-lysine at 40 mg/kg measured at 24 hrs by gamma counter analysis. To be noted: in vivo. Type of data set: ADME, organism-based. An outline of the steps:
as §2

Data set [8] deals with T1, Cathepsin B. As to the kind of experiment: Binding affinity to human liver cathepsin B assessed as protein-conjugate adduct formation at 0.74 MBq incubated for 30 mins in presence of E-64 using 177Lu labelled compound by SDS-PAGE analysis. To be noted: 0.74 M. In a few lines: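 Purified human liver CatB or CatL (3 nM) in 50 mM sodium acetate/1 mM EDTA pH 5.0 incubated 30 min with 177Lu conjugate (500,000 cpm) in Tris/MgCl2/DTT buffer pH 5.5, alone or with E-64 (10 μM) or N1 (20 μM). Mixtures heated 85 °C 2 min, run on 16% tris-glycine gel at 110 V for 90 min, and read by phosphor autoradiography.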

A short description of data set [9]: Drug uptake in spleen of SCID mouse xenografted with human HT-29 cells pretreated for 1 hr with colchicine at 1 mg/kg, ip followed by 177Lu labelled compound at 0.37 MBq/mouse, iv measured at 24 hrs by gamma counter analysis. Type of data set: ADME, organism-based. To be noted: in vivo. In a few lines:
(§4)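 HT-29 xenograft SCID mice pretreated with colchicine 1 mg/kg i.p., then given 177Lu conjugate i.v. at 10 μCi (0.37 MBq)/mouse. Tissues excised at 24 h, weighed and gamma counted for %ID/g (n = 5, mean ± SD).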

Data set [10] can be described thus: Drug excretion in SCID mouse xenografted with human HT-29 cells using 177Lu labelled compound at 0.37 MBq/mouse, iv co-treated with D-lysine at 40 mg/kg measured at 24 hrs by gamma counter analysis. It is filed as ADME, organism-based. The note with it: in vivo. An outline of the steps:
as §3

Data set [11] deals with T2, Procathepsin L. Description: Inhibition of human liver cathepsin L assessed as inhibition constant using Z-Phe-Arg-AMC as substrate measured every 5 mins for 1 hr by fluorescence assay. An outline of the steps: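 Human liver cathepsin L in acetate buffer pH 5.5 (340 mM sodium acetate, 60 mM acetic acid, 1 mM EDTA, 3 mM DTT). Biological triplicate.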
Target sequence in this assay (P07711 whole entry): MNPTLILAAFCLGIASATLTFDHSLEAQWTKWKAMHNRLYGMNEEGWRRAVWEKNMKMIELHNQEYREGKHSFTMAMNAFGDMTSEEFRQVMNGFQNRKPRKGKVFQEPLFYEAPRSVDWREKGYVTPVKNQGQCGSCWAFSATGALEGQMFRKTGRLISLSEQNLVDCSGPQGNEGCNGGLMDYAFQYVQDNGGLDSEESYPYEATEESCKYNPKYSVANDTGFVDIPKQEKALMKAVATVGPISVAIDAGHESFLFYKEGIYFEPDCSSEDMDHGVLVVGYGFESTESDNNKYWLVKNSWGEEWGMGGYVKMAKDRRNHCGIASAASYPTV
Data set [12] in a line: Drug uptake in large intestine of SCID mouse xenografted with human HT-29 cells pretreated for 1 hr with colchicine at 1 mg/kg, ip followed by 177Lu labelled compound at 0.37 MBq/mouse, iv measured at 24 hrs by gamma counter analysis. Type of data set: ADME, organism-based. To be noted: in vivo. In a few lines: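 HT-29 flank xenografts in female SCID mice (5 × 10^6 cells in Matrigel, about 80 mm3). Colchicine 1 mg/kg was given i.p. before a tail-vein injection of 10 μCi (0.37 MBq) of purified 177Lu-conjugate. Tissues were taken at 24 h, weighed and gamma-counted as %ID/g; mean ± SD, n = 5.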

A short description of data set [13]: Drug uptake in stomach of SCID mouse xenografted with human HT-29 cells pretreated for 1 hr with colchicine at 1 mg/kg, ip followed by 177Lu labelled compound at 0.37 MBq/mouse, iv measured at 24 hrs by gamma counter analysis. The note with it: in vivo. Type of data set: ADME, organism-based. In a few lines:
as §4

A short description of data set [14]: Drug uptake in bone of SCID mouse xenografted with human HT-29 cells using 177Lu labelled compound at 0.37 MBq/mouse, iv co-treated with D-lysine at 40 mg/kg measured at 24 hrs by gamma counter analysis. Type of data set: ADME, organism-based, Bone element. The note with it: in vivo. In a few lines:
as §2

Data set [15] in a line: Drug uptake in kidney of SCID mouse xenografted with human HT-29 cells using 177Lu labelled compound at 0.37 MBq/mouse, iv co-treated with D-lysine at 40 mg/kg measured at 24 hrs by gamma counter analysis. It is filed as ADME, organism-based. The note with it: in vivo. An outline of the steps: as §2
Data set [16] addresses T1, Cathepsin B. Description: Inhibition of human liver cathepsin B assessed as inhibition constant using Z-Arg-Arg-AMC as substrate measured every 5 mins for 1 hr by fluorescence assay.
Data set [17] can be described thus: Drug uptake in SCID mouse xenografted with human HT-29 cells assessed as tumour retention using 177Lu labelled compound at 0.37 MBq/mouse, iv co-treated with D-lysine at 40 mg/kg measured at 24 hrs by gamma counter analysis. It is filed as ADME, organism-based. The note with it: in vivo. An outline of the steps:
as §3

Data set [18] can be described thus: Drug retention in liver lysates of mouse xenografted with human HT-29 cells assessed as macromolecule associated radioactivity at 29.6 MBq co-treated with D-lysine measured after 72 hrs using 177Lu labelled compound by gamma counter analysis relative to control. To be noted: in vivo. It is filed as ADME, tissue-based.

Regarding `Cc1cc(O)cc(C)c1C[C@H](NC(=O)[C@@H]1CCCN1C(=O)[C@H](CCCNC(=N)N)NC(=O)[C@H](CCCNC(=N)N)N(C)C(=O)[C@@H]1CCCN1C(=O)[C@H](CCCCN)NC(=O)[C@@H](CO)NC(=O)[C@@H](CO)NC(=O)[C@@H](CO)NC(=O)[C@H](Cc1cn(CCNC(=O)[C@H](CCCNC(=N)N)NC(=O)[C@H](CC(C)C)NC(=O)C2OC2C(=O)O)nn1)NC(=O)CN1CCN(CC(=O)O)CCN(CC(=O)O)CCN(CC(=O)O)CC1)C(=O)N[C@H](C(=O)N[C@@H](CC(C)C)C(=O)O)C(C)(C)C` (stereo partly drawn), the outcome in data set [1] and in data set [3] was Active. The Drug uptake entry in data set [2] is recorded as “Active”; in data set [4], 0.41 % ID/g; in [6], 0.07 % ID/g; in [7], 0.02 % ID/g; in [9] it was 4 % ID/g; in [12] it was 0.67 % ID/g. For the same compound, the Drug uptake stood at 0.29 % ID/g in data set [13]; 0.6 % ID/g in data set [14]; 34 % ID/g in data set [15]; 6 % ID/g in [17]; 80% in [18]. Also, the results for the Drug excretion in data set [5] and in data set [10] were 85 %ID and 83 %ID, respectively. Moreover, the outcome in data set [8] was inactive. For the same compound, the Ki in [11] is 76 nM; in data set [16], 110 nM.
